Compounds with a hit are over-represented: about 1.9% of the library has one in this group of screens.
STEP inh: STEP phosphatase inhibitors, primary screen, biochemical, fluorescence intensity, uHTS | Tyrosine-protein phosphatase non-receptor type 5 (Homo sapiens), P54829 | recombinant STEP, OMFP fluorogenic substrate | inhibition, % at 20 µM | actives 0.25% (n = 360,000) | AID 588621, 2011;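 active = inhibition at 20 µM, scaled per plate between control wells, above about 37%, limit read from the data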;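 note: 0% = DMSO with enzyme and substrate and 100% = substrate only without enzyme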
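medium = Bis-Tris buffer pH 6.0, 2.5 mM DTT, 0.005% Tween 20 | test system = STEP (striatal-enriched tyrosine phosphatase) enzyme, cell-free | measure = normalized % inhibition | compound dosing = 20 µM, 1% DMSO | also added = 25 µM OMFP | schedule = reaction 20 min, ambient temperature | measured by = fluorescence read at 480 nm ex / 540 nm em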
CSN inh: inhibitors of CSN-mediated cullin deneddylation, primary screen, biochemical, fluorescence polarization, uHTS; COP9 signalosome complex subunit 5 (Homo sapiens), Q92905; Purified CSN, SCF-Nedd8-OG deneddylation; inhibition, % at 12.5 µM; actives 0.38% (n = 360,000);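 active = pattern-corrected inhibition above about 35%, with an unprinted fluorescence ratio check between 0.5 and 1.5, limit read from the data, passing the limit was not always enough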;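 note: 0% = enzyme with substrate and 100% = substrate without enzyme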
Target sequence (Q92905 whole entry, looked up, one chain of several): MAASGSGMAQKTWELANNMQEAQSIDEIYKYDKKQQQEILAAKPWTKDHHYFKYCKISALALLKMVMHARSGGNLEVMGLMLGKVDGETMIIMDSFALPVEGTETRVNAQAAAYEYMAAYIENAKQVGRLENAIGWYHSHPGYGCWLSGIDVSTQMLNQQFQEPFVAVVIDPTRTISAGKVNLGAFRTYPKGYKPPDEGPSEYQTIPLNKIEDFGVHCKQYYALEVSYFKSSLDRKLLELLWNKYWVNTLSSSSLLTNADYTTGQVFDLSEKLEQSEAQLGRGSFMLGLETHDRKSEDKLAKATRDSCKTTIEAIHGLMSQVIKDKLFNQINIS
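Assay system: purified human Csn5 enzyme expressed in HEK293T cells; Input: 0.24 nM Csn5 enzyme, final concentration; Reagent: 10 nM SCFSkp2-Nedd8OG; Compound dosing: 12.5 µM single point; Times: reaction 90 min, room temperature; Technique: fluorescence polarization readout.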
DNMT1 inh: human DNMT1 methyltransferase inhibitors, primary screen, biochemical, molecular beacon, fluorescence, HinP1I cleavage, uHTS. actives 0.83% (n = 360,000). inhibition (reported as % activation of signal), % at 10 µM. AID 588458, 2011; in the data active = inhibition above about 50%
Scp1 inh: Scp-1 phosphatase inhibitors, primary screen, biochemical, colorimetric, uHTS | inhibition, % at 20 µM | Recombinant Scp1, phosphopeptide, malachite green phosphate absorbance | AID 493091, 2011 | Carboxy-terminal domain RNA polymerase II polypeptide A small phosphatase 1 (Homo … | actives 0.88% (n = 340,000);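 active = inhibition above about 50% at 20 µM, limit read from the data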;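 note: plate controls were DMSO wells with enzyme for no effect and wells lacking enzyme for full effect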
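Test system: SCP-1 phosphatase catalytic domain, residues 76-261; measured by: colorimetric phosphate reagent with accelerator and stabiliser, absorbance at 630 nm; timing: enzyme reaction 45 min at room temperature, colour 5 min, stabilisation 30 min; also added: Phosphorylated 17-residue peptide substrate; compound dosing: one concentration, 20 µM, with 1.0% DMSO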
SUMO1-SIM PPI: modulators of SUMO1 protein-protein interactions, primary screen, biochemical, uHTS. inhibition, % at 20 µM. Small ubiquitin-related modifier 1 (Homo sapiens), P63165. SUMO1 binding to a labelled peptide, TR-FRET, 1 h. actives 0.33% (n = 360,000). AID 602429, 2012; in the data active = inhibition above about 37%
Target sequence (P63165 whole entry, looked up): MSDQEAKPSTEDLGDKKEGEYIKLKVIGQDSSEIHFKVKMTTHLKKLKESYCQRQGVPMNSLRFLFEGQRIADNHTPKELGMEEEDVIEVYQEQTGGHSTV
LMPTP inh: LMPTP phosphatase inhibitors, primary screen, biochemical, fluorescence intensity, uHTS; Low molecular weight phosphotyrosine protein phosphatase (Homo sapiens), P24666; recombinant LMPTP-A, OMFP fluorogenic substrate; inhibition, % at 20 µM; actives 0.22% (n = 360,000); AID 651560, 2012;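 active = compounds that cut the enzyme signal by at least half of the control window in the single-dose screen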;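 note: plate controls were DMSO wells with enzyme plus substrate for no effect and substrate without enzyme for full effect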
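Buffer or medium: Bis-Tris pH 6.0, DTT, detergent; Assay system: LMPTP-A enzyme; Quantity: 0.625 nM enzyme; Detection: endpoint fluorescence intensity; Times: 50 min dark incubation at room temperature; Controls: substrate-only low control, DMSO enzyme-plus-substrate high control; Doses: single 20 µM dose; Read-out: percent inhibition versus substrate-only and uninhibited controls; Reagent: 400 µM OMFP.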
The depositor's hits bear a star; / = no result given; ! = a repeat was not active.

SMILES	STEP inh	CSN inh	DNMT1 inh	Scp1 inh	SUMO1-SIM PPI	LMPTP inh
CC1OC(C[N+](C)(C)C)CC1O (stereo unspecified)	-2	0	0	-1	5	-1
Cc1cc(/C=C2/C(=O)NC(=O)N(Cc3ccco3)C2=O)c(C)n1-c1ccccc1	1	15	55*	7	15	3
Cc1cc(/C=C2\C(=O)NC(=O)N(Cc3ccccc3)C2=O)c(C)n1C1CC1	-4	-3	-6	-3	-5	0
Cc1ccc(/C=C2/C(=O)NC(=O)N(CCc3ccc(F)cc3)C2=O)o1	-1	7	4	-10	9	0
O=C(O)c1cc[c]([Hg][Cl])cc1	-3	2	29	96*	0	-1
NC(=O)C1CCN(/C=C2\C(=O)NC(=O)N(Cc3ccco3)C2=O)CC1	22	21	52*	69*	14	9
CC1=NCCc2c1[nH]c1cc(O)ccc21	-3	-74	163*	-11	-41	2
COc1nc2ccccc2c(=O)n1-c1ccc(Cl)cc1	-1	-1	15	-7	0	-1
Cc1ccc(/C=C2\C(=O)NC(=S)N(c3ccc(F)cc3)C2=O)o1	0	26	35	29	11	0
Cc1ccc(N2C(=O)/C(=C/c3ccc(CN(CCC#N)S(C)(=O)=O)o3)C(=O)NC2=S)cc1	19	48*	110*	43	39*	6
O=C1CC(=O)N(Cc2ccccc2)C(=O)N1Cc1ccccc1	0	36*	8	2	1	1
NC(N)=Nc1ccc2[nH]c3c(c2c1)C[C@@]1(O)[C@H]2Cc4ccc(O)c5c4[C@@]1(CCN2CC1CC1)[C@H]3O5	-2	4	27	99*	0	12
O=C(O)C1C2c3ccccc3C(c3ccccc32)C1C(=O)Nc1ccccc1 (stereo unspecified)	0	2	8	-3	-1	-1
O=C(O)CCn1cc(C=C2C(=O)NC(=S)NC2=O)c(-c2ccccc2)n1	5	2	3	21	7	-3
C[C@H]1OC[C@@H](C[N+](C)(C)C)O1	1	4	-29	101*	1	-3
O=C1NC(=O)N(Cc2ccco2)C(=O)/C1=C/c1ccc(-c2cccc([N+](=O)[O-])c2)o1	39	34	98*	82*	38*	42
c1ccc2c(c1)[IH]c1ccccc1-2	1	-4	53*	8	-1	12
CN(C)c1ccc(/C=C/c2cc[n+](C)c3ccccc23)cc1	16	5	9	12	-44	55*!
COc1ccc(-c2ccc3c(c2)CN(C(=O)CCc2ccccc2)Cc2cnnn2-3)cc1	1	-1	-6	/	5	2
CC(OC(=O)c1cn(C)c2ccccc12)C(=O)N1CCCC1 (stereo unspecified)	2	4	5	3	4	-1
C=CCN1C(=O)/C(=C/c2ccc(N3CCOCC3)o2)C(=O)NC1=S	-2	103*	2	-40	-83	6
Cc1cccc(OCCn2cccc2/C=C2/C(=O)NC(=O)N(Cc3ccco3)C2=O)c1	2	43	60*	10	12	4
CN1CCc2nc(SCc3ccccc3Br)c(C#N)cc2C1	-1	7	39	-21	-15	6
C[n+]1ccc(-c2ccccc2)c2ccccc21	-3	0	9	-2	-38	-2
O=C1NC(=O)N(Cc2ccco2)C(=O)/C1=C\c1cccn1CCOc1ccc(Cl)cc1	-2	22	59*	-3	21	3
